C8 TRAIL sens: caspase-8 TRAIL sensitization; NB7+C8 cells + TRAIL, ATPlite viability luminescence; inhibition (viability loss, TRAIL sensitization), % at 10 µM; hit rate 1% among 360,000; AID 624354;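 active means compounds causing at least 50% loss of cell viability in the single-dose screen, relative to plate controls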
FLuc inhib CS: inhibits firefly luciferase, flagging false hits in luciferase inhibition screens; P08659; ATPLite firefly luciferase biochemical luminescence, 10 min; inhibition, % at 10 µM; hit rate 1.5% among 200,000; AID 1006;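 active means inhibition above about 50% when tested at 10 µM, limit read from the data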
Target sequence (P08659 whole entry, looked up): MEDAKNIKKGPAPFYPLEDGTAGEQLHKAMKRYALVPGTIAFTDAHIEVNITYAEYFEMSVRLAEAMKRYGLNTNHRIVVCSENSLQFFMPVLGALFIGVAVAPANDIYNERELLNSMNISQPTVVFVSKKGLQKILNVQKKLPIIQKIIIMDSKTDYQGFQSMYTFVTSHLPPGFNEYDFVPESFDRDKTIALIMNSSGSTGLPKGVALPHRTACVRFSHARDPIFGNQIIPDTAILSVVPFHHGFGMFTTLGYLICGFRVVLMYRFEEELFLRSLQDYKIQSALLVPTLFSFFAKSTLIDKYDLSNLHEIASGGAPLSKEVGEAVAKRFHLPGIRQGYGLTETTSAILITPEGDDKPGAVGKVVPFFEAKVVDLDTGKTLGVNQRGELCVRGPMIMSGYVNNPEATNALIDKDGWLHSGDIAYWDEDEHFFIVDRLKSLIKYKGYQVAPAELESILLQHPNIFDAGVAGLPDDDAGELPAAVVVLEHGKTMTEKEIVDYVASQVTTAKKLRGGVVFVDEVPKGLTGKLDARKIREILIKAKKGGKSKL
PPC-1+TRAIL kill: compounds killing PPC-1 cancer cells with TRAIL present (potentiator screen, no TRAIL-free arm). PPC-1 cells + TRAIL, ATPLite viability luminescence. cell killing (% activity), % at 4 µM or 5 µM. hit rate 0.41% among 220,000;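 active means cell killing above 50% in the first pass at 4 µM, then a duplicate retest at 5 µM averaging 50% or more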;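 further: plate controls were cells with TRAIL plus DMSO for no effect and medium-only wells lacking cells for full effect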
FLuc act counter: firefly luciferase counter-screen for stimulation assays; AID 1027; activation factor at 10 µM; ATPlite luciferase biochemical, luminescence, 10 min; 0 = ATP-free wells, 1 = DMSO control; 200,000 tested, under 10 active;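 active means luciferase activation factor, scaled between plate controls, of at least 2 with compound at 10 µM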
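assay system = Luciferase/luciferin detection reagent, cell-free biochemical luciferase assay | also added = ATP substrate | times = 10 min post-reagent at room temperature | measured by = luminescence from luciferase reaction | measure = luciferase activation, seen as luminescence increase over controls | benchmarks = low control with PBS replacing ATP, high control enzyme plus ATP without compound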
The depositor's hits bear a star; · = no result given. Sampled rows, rich in hits. Any-hit rate of the full collection: about 1.5%.

SMILES	C8 TRAIL sens	FLuc inhib CS	PPC-1+TRAIL kill	FLuc act counter
CCN(C(=O)COC(=O)CC1CCCCC1)c1c(N)n(Cc2ccccc2)c(=O)[nH]c1=O	5.1	·	·	·
Cc1ccc2oc(-c3ccco3)nc2c1	4.0	47.7	-1.5	0.5
COc1ccc(-c2cc(C(=O)OCC(=O)c3c(N)n(C)c(=O)n(C)c3=O)c3ccccc3n2)cc1	15.7	14.4	20.1	0.9
O=C(Nc1nc2c(s1)CCCC2)c1ccc(Br)o1	57.4*	67.8*	36.0	0.3
O=C(Nc1nc2cc3c(cc2s1)OCO3)c1ccc(N2C(=O)CCC2=O)cc1	2.9	·	-3.4	·
Cc1ccc(NC(=O)c2ccc3nsnc3c2)c(Cl)c1	58.2*	·	·	·
Cc1ccc(-n2[nH]c(=O)c3cccnc32)cc1	9.0	-3.8	14.3	1
Cc1nc2sc(-c3ccccc3)cc2c(=O)n1-n1cccc1	16.0	16.8	9.4	0.8
Cc1cccc2sc(NNC(=O)c3ccc(S(=O)(=O)N4CCc5ccccc5C4)cc3)nc12	14.9	-3.7	23.6	1
CSc1nnc(NC(=O)c2nc(S(=O)(=O)Cc3ccccc3F)ncc2Cl)s1	80.9*	·	·	·
CCOC(=O)C1=CCC(c2ccccc2)N(S(=O)(=O)c2ccccc2C)C1 (stereo unspecified)	-12.3	·	·	·
C=C1CCC2C(C)(C)[C@H](O)CC[C@@]2(C)[C@@H]1COc1cc(=O)oc2ccccc12 (stereo partly specified)	8.7	-7.0	-0.3	1.1
CCOc1cccc2sc(NN)nc12	4.6	0.2	1.5	1
Cc1ccc(C(=O)N/N=C\c2cccc(OC(=O)c3cccc(F)c3)c2)cn1	53.8*	·	·	·
Cc1nonc1C(=O)N/N=C/c1ccc(O)cc1O	56.3*	6.5	·	0.9
CC(C)COC(=O)N(C)C[C@@H]1OCc2cnnn2CCCC(=O)N([C@H](C)CO)C[C@@H]1C	-8.9	·	·	·
CCOC(=O)c1ccc(NC(=O)c2ccc(C)c(S(=O)(=O)N3CCOCC3)c2)cc1	70.3*	-5.9	10.1	1.1
Clc1ccc(C(c2cccs2)N2CCNCC2)cc1 (stereo unspecified)	2.5	·	·	·
O=C(COc1cc(F)ccc1[N+](=O)[O-])Nc1cc(S(=O)(=O)N2CCCC2)ccc1Cl	52.1*	·	·	·
Cc1cc(C)n2nc(C(=O)OCC(=O)Nc3ccc(C)c(S(=O)(=O)N4CCOCC4)c3)nc2n1	-0.4	·	·	·
Cc1cc(C)cc(N2C(N)=NC(N)=NC2c2ccccc2F)c1 (stereo unspecified)	69.8*	·	·	·
COCCCNC(=O)C1=CCN(S(=O)(=O)c2ccc(OC)cc2)CC1	4.8	·	·	·
COc1cc(OC)cc(C(=O)Nc2nc3ccccc3[nH]2)c1	52.6*	31.4	21.6	0.7
O=C(N/N=C\c1cc(Cl)ccc1O)c1ccc(S(=O)(=O)N2CCCCC2)cc1	20.1	-6.5	51.8*	1.1
C/C(=N\Nc1nncc2ccccc12)c1cccc(OC(F)F)c1	80.9*	·	·	·
SMILES	C8 TRAIL sens	FLuc inhib CS	PPC-1+TRAIL kill	FLuc act counter
O=C(Nc1ccccc1)C1Cc2c(-c3cccc(F)c3)ccnc2O1 (stereo unspecified)	-7.6	·	·	·
O=C(COc1ccccc1F)Nc1cc(S(=O)(=O)Nc2cccc(Cl)c2)ccc1O	-10.0	·	·	·
O=C(CCl)Nc1cccc(-c2cnc3ccccc3n2)c1	93.7*	12.0	13.3	0.9
CCCn1c(C)cc(C(=O)COC(=O)c2ccc(Cl)c(S(=O)(=O)N3CCCC3)c2)c1C	5.6	32.1	8.0	0.7
COc1ccc(CN(C)C(=O)C(Cc2ccccc2)NC(=O)c2ccccc2)cc1F (stereo unspecified)	17.6	·	·	·
COC(=O)c1cc(=O)n(-c2ccccc2)c(=Nc2ccccc2)s1	4.6	-12.9	4.3	1.1
CSc1nnc2c(=O)[nH]c(=O)n(C)c2n1	1.6	·	·	·
CCCCn1nnnc1C(c1ccccc1)N1CCN(c2ccc(C)cc2)CC1 (stereo unspecified)	-0.2	·	·	·
Cc1cccc(NC(=O)CNC(=O)COc2cccnc2[N+](=O)[O-])c1C	-8.4	·	·	·
COc1cc(OC)cc(C(=O)Nc2ccc3c(c2)OCCO3)c1	51.4*	·	·	·
Cc1c(N=Cc2nc3ccccc3n2C)c(=O)n(-c2ccccc2)n1C	-12.8	83.1*	15.2	0.2
COC(=O)C(C)N1C(=O)S/C(=C\c2cc(C)n(-c3ccccn3)c2C)C1=O (stereo unspecified)	60.4*	56.4*	30.8	0.4
CC(OC(=O)CCOc1ccccc1)C(=O)NC1CC1 (stereo unspecified)	-7.3	·	·	·
COc1ccc(C)cc1Nc1nc(N)c2ccccc2n1	-4.9	·	·	·
O=C(Nc1ccon1)c1cc2c(s1)CCCC2	35.7	69.7*	32.5	0.3
COc1ccc(C(=O)Nc2nc3ccccc3[nH]2)cc1OC	6.5	29.2	20.0	0.7
O=C(COC(=O)c1cccc(OC(F)F)c1)Nc1ncccn1	-8.1	·	·	·
COc1cc(NC(=O)CN2CCCCCC2)cc(OC)c1	-4.0	·	·	·
CCOc1ccc(-c2cc(C(=O)NCCCN3CCN(CC)CC3)c3ccccc3n2)cc1	47.5	66.8*	30.7	0.3
COc1cc(/C=N/Nc2cccc3cccnc23)cc(OC)c1O	43.0	85.9*	15.1	0.1
CS(=O)(=O)NCCOc1ccc(S(=O)(=O)NCCOc2ccccc2)cc1	-0.5	-0.9	12.8	1
COc1cc(NC(=O)c2cc([N+](=O)[O-])ccc2NC(=O)CN2CCN(c3ccccn3)CC2)cc(OC)c1	22.2	·	·	·
S=C(c1ccc(-c2ccc(Cl)cc2)o1)N1CCCCC1	48.1	71.3*	48.6	0.3
O=C(COC(=O)c1ccc(Cl)nc1)Nc1ccc(N2CCCCC2)cc1	6.6	·	·	·
O=S(=O)(c1cnc(Cl)c(Cl)c1)N1CCc2ccccc21	11.9	·	79.9*	·
SMILES	C8 TRAIL sens	FLuc inhib CS	PPC-1+TRAIL kill	FLuc act counter
O=C(OCC(=O)c1ccc(Cl)s1)c1ccccn1	1.7	57.1*	-5.2	0.4
O=C1C=C(N2CCOCC2)c2ccccc2C1=O	93.1*	·	·	·
COc1ccc(OC)c(S(=O)(=O)Nc2ccc(-c3ccc4nncn4n3)cc2)c1	65.8*	·	·	·
Cc1nn(-c2ccccc2)c(Cl)c1/C=N/NC(=O)c1ccccc1F	7.0	·	3.0	·
CCC(C(=O)NCCN1CCOCC1)n1c2ccccc2c2nc(=O)cc(C)n21 (stereo unspecified)	-11.9	·	·	·
COc1ccc(C2NS(=O)(=O)OCC2C)cc1 (stereo unspecified)	6.1	·	·	·
COC(=O)c1sc2nc(-c3ccco3)ccc2c1N	57.2*	83.6*	13.6	0.2
CC1(C)CC(=O)C(C2C3=C(CC(C)(C)CC3=O)Oc3c(Br)cc(Br)cc32)=C(O)C1 (stereo unspecified)	1.9	·	·	·
O=S(=O)(c1ccccc1)c1nnn2c1nc(NC1CCN(Cc3ccccc3)CC1)c1ccccc12	75.9*	·	·	·
C=CC(=O)Nc1cccc(CN2C(=O)N(c3cc(OC)cc(OC)c3)Cc3cnc(NCCCCN(CC)CC)nc32)c1	-11.0	·	·	·
O=C(O/N=C1\CCS(=O)(=O)c2sccc21)c1ccc(F)cc1	-3.9	5.9	14.2	0.9
O=C(Nc1cccnc1)c1sc2cccc(F)c2c1Cl	5.9	26.1	-10.3	0.7
Cc1ccc(-c2cc(-c3ccccc3)no2)cc1	55.2*	·	·	·

Compound activity (PubChem BioAssay)
